# From PubChem BioAssay
# A selection: hits, their analogues and other compounds. The true share with any hit is near 3.9%.
# OX1R antag-1: antagonists of human orexin 1 receptor; O43613; CHO/OX1R cells, Fluo-8 calcium fluorescence, orexin A; AID 434989; 0.43% of 330,000 active; inhibition, % at 5 µM;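 active = inhibition above its plate's threshold, mean inhibition of all tested compounds on the plate plus 3 SD, cut at about 37% in these data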;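 also: 0% = orexin A challenge wells and 100% = SB-334867-A antagonist wells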
# Target sequence (O43613 whole entry, looked up): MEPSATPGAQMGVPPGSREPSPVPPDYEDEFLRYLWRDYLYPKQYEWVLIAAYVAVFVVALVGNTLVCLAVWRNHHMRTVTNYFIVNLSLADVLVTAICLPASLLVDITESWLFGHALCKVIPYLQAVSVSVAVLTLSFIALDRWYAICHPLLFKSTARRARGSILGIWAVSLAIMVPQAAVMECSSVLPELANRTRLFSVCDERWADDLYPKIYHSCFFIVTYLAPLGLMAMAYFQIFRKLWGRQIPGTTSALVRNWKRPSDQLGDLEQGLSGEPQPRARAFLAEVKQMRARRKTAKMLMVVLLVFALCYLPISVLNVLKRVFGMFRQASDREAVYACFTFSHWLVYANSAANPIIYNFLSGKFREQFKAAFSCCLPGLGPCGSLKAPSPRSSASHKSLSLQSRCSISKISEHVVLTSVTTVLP
# TAAR1 agonist: agonists of human TAAR1; Q96RJ0; CHO RD-HGA16 TAAR1, Fluo-8 calcium fluorescence; vehicle wells 0%, saturating PEA agonist 100%; activation, % at 3 µM; 0.99% of 360,000 active;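 active = activation above the mean activation of all test compounds in the run plus 3 SD, cut at about 38% in these data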
#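 Test system: RD-HGA16 (CHO) cells co-expressing Gα16 and hTAAR1 | Doses: Single dose, 3 µM | Schedule: 17-24 h seeding, 75 min 37 °C dye, 30 min RT | Evaluation: % activation from peak over basal fluorescence ratio, DMSO-to-PEA scaled | Technique: Kinetic Fluo-8 calcium fluorescence | Benchmarks: Low control DMSO, high control PEA (EC100)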
# TAAR1 antag: human TAAR1 antagonism; Q96RJ0; CHO RD-HGA16 TAAR1, Fluo-8 calcium fluorescence, antagonist; inhibition, % at 3 µM; 1.5% of 360,000 active; AID 624466;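 active = inhibition above a per-plate cutoff, the mean inhibition of test compounds on that plate plus 3 SD, cut at about 49% in these data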;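 also: 0% = DMSO plus EC80 beta-PEA response and 100% = DMSO alone without agonist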
#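 Material: RD-HGA16 CHO cells with stable hTAAR1 and Gα16; Dosing: single nominal final test compound concentration of 3 µM; Schedule: seeding 17-24 h prior, 75-min 37 °C, 30-min RT dye loading; Detection: kinetic Fluo-8 calcium fluorescence measurement; Measure: % inhibition from peak post-agonist over basal fluorescence ratio; Benchmarks: vehicle and agonist controls.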
# CHO parental Ca: counter-screen for OX1R antagonists: effect in parental CHO cells. parental CHO-K1, ATP-induced calcium, Fluo-8 fluorescence. inhibition, % at 5.6 µM. 0.63% of 330,000 active. AID 463079;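 active = inhibition above that plate's mean sample inhibition plus 3 SD, cut at about 26% in these data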;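 also: 0% = ATP-challenged DMSO wells and 100% = DMSO wells without ATP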
#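 Material: parental CHO cells / Compound: single nominal dose of 5.6 µM per compound / Signal: Fluo-8 fluorescence / Replicates: singlicate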
# OX1R antag-2: blocks the human orexin 1 receptor. 1.8% of 330,000 active. AID 485270. inhibition, % at 6.6 µM. OX1R-expressing cells, FRET antagonist read-out. O43613; in the data active = inhibition mostly above about 38%, no sharp cut-off; inactive = mostly below about 40%;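 also: 0% = agonist challenge alone and 100% = reference antagonist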
# Numbers without * were called inactive; / = no result given.
SMILES,OX1R antag-1,TAAR1 agonist,TAAR1 antag,CHO parental Ca,OX1R antag-2
Cc1ccc(/C=C(\CCC(=O)O)c2nc3ccccc3s2)cc1[N+](=O)[O-],-6,-2,-17,2,27
O=C(C[n+]1ccc(C(=O)c2ccccc2)cc1)Nc1ccccc1OC(F)F,-8,2,-3,-5,46*
COc1c(-c2ccc([N+](=O)[O-])cc2[N+](=O)[O-])c(=O)n(C)c(=O)n1C,-14,-1,0,-4,51*
O=C(Nc1ccc([N+](=O)[O-])cc1Cl)c1cc(Cl)ccc1O,33,6,-26,29,68*
COc1ccc(-c2cc(C(=O)O)c3c(C)nn(-c4ccccn4)c3n2)cc1,-27,11,7,-2,6
COc1ccccc1NC(=O)c1ccccc1S(=O)(=O)c1ccccc1[N+](=O)[O-],-9,3,-5,-14,58*
Cc1c(C(=O)c2ccc([N+](=O)[O-])cc2)c(=O)n(C)c(=O)n1C,-9,7,0,-6,74*
O=C(Nc1cccnc1)Nc1cc(Cl)cc(Cl)c1,-4,12,18,2,26
COc1ccccc1N(CC(O)Cn1c(C)nc2ccccc21)S(=O)(=O)c1ccccc1 (centres undefined),10,4,9,-18,63*
Cc1cccc(-n2c(C)nc3c(cnn3-c3ccc(F)cc3)c2=O)c1,28,3,29,35*,54
O=C(NNC(=O)c1ccc(Cl)c(Cl)c1)c1cccnc1,-14,5,-34,-14,10
CCOc1cc(/C=N/NC(=O)c2cccnc2)cc(Br)c1OCC(N)=O,4,-1,15,-15,9
CC(=O)Nc1ccc(NC(=O)C2CCC(CNS(=O)(=O)c3cccc4nsnc34)CC2)cc1 (centres undefined),-7,7,8,12,44
O=C(O)CCCC[n+]1ccccc1,/,2,-16,/,/
Cc1ccc2cc(C)c3nnc(SCC(=O)c4cccs4)n3c2c1C,-10,4,12,-16,45*
O=C(OCC(=O)N1CCc2ccccc21)c1nc(Cl)ccc1Cl,-25,6,-3,-10,4
C[C@@H]1CCCCO[C@H](CN(C)S(=O)(=O)c2ccccc2)[C@@H](C)CN([C@H](C)CO)C(=O)c2cc(NC(=O)Cc3ccccc3)ccc2O1,/,5,-5,/,/
CC(=O)N1CCN(c2nc3ccc([N+](=O)[O-])cc3s2)CC1,4,1,-2,15,54*
CC(=O)c1cccc(-c2ccnc3c2CC(C(=O)NCC2CCOCC2)O3)c1 (centres undefined),/,1,-18,/,/
CCC(C(=O)NC(C)(C)C)n1c(-c2ccc3c(c2)OCO3)nc2ccccc21 (centres undefined),/,-1,-14,/,/
Cc1cccc(Nc2ncnc3c2cnn3C)c1,-1,4,3,1,4
CC(C)C[C@H]1COc2cc(N3CC[C@H](O)C3)ccc2S(=O)(=O)N1,/,2,-4,/,/
Cc1csc(NC(=O)Nc2cccc(Cl)c2)n1,0,20,15,14,15
COc1ccc(N=c2ssnc2Cl)cc1,-1,/,/,-9,43
CC(C)Cn1c(/C=C/c2ccccc2)nc2ccccc21,-34,2,-29,-42,35
SMILES,OX1R antag-1,TAAR1 agonist,TAAR1 antag,CHO parental Ca,OX1R antag-2
CCOC(=O)c1cc2c(C)n(-c3ccc(C)cc3)c(C)c2ccc1=O,-13,0,2,-8,41*
CCc1nnc(NS(=O)(=O)c2ccc(NC(=S)NC(=O)/C=C/c3ccc(C(C)C)cc3)cc2)s1,36,/,/,44*,20
O=C(Nc1ccc([N+](=O)[O-])cc1)C1CC1(c1ccccc1)c1ccccc1 (centres undefined),24,1,54*,-6,28
COc1ccccc1C(=O)C1Nc2ccccc2-c2nnc(SC)nc2O1 (centres undefined),-16,9,0,-12,50*
COc1cccc(-c2nc(-c3ccc(NC(=O)c4cccs4)cc3)no2)c1,-26,6,51*,-24,24
CCCc1ccc(Oc2cn[nH]c2-c2ccc(O)cc2O)cc1,22,20,18,35*,-6
COc1ccc(C(N)c2csc(Nc3ccc(C(=O)NCCCO)cn3)n2)cc1 (centres undefined),/,1,6,/,/
CCc1nc(SCC(=O)c2ccc3c(c2)OCCO3)c2ccccc2n1,5,12,32,-27,58*
O=C(N/N=C/c1cc([N+](=O)[O-])ccc1Cl)c1cnccn1,-15,1,-17,-11,71*
O=C(NCC(c1ccco1)N1CCc2ccccc2C1)c1ccccc1Br (centres undefined),1,35,7,-14,9
CC(=O)C1=C(c2ccc(Br)cc2)C(=O)c2ccccc2C1=O,-35,10,2,-15,36
COc1ccc(-c2nc(-c3ccc(NC(=O)c4ccncc4)cc3)no2)cc1OC,5,/,/,26,60*
Cc1cccc(NS(=O)(=O)c2cc(C(=O)N3CCc4ccccc4C3)ccc2Cl)c1C,16,10,56*,-2,9
Cc1ccc(S(=O)(=O)Nc2cc(C(C(=O)OC(C)C)C(=O)C(F)(F)F)c(O)c3ccccc23)c(C)c1 (centres undefined),51*,0,-19,31*,114*
Cc1ccc(S(=O)(=O)N2C3CC(c4ccccc4)N(S(=O)(=O)c4ccccc4Cl)CC3C(=O)C[C@H]2c2ccccc2)cc1 (some centres undefined),/,1,-23,/,/
O=C(O)c1cc([N+](=O)[O-])ccc1-c1ccc([N+](=O)[O-])cc1C(=O)O,/,2,-22,/,/
CN(C)CCCN(C(=O)c1ccc2c(c1)CCCC2)c1nc2cc3c(cc2s1)OCO3,-7,41*,-7,-1,11
O=S(=O)(CCSc1nc2ccccc2s1)c1nc2ccccc2s1,16,2,14,-13,53*
O=C(Nc1cccc(-c2nc3ccccc3s2)c1)C1=COCCO1,1,3,7,-25,75*
CCc1nnc(N/N=C/c2ccccc2F)n1N,6,9,14,6,74*
CN(C)S(=O)(=O)c1cccc(CSCc2cccc(S(=O)(=O)N(C)C)c2)c1,6,5,32,46*,27
Fc1ccc2cnc(-c3ccccc3)c(-c3cc(C(F)(F)F)cc(C(F)(F)F)c3)c2c1,-24,3,-21,-42,15
